Substrate in series [1]: C[C@@H](O)[C@H](NC(=O)c1ccc(C#Cc2ccc(CN3CCOCC3)cc2)cc1)C(=O)NO
Description: Ratio of Kcat to Km for Escherichia coli LpxC. A digest of the protocol: (§1)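 Wild-type and site-directed mutant LpxC (E. coli, R. leguminosarum) expressed and purified, then assayed by a previously described method. Substrate was UDP-3-O-(R-3-hydroxymyristoyl)-N-acetylglucosamine, varied for Michaelis–Menten analysis. KM and kcat came from data sets pooling multiple independent experiments.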

Substrate in series [2]: C[C@@H](O)[C@H](NC(=O)c1ccc(C#Cc2ccc(CN3CCOCC3)cc2)cc1)C(=O)NO
Kind of series: Activity of Escherichia coli LpxC. The procedure, abridged:
as §1

Substrate in series [3]: C[C@@H](O)[C@H](NC(=O)c1ccc(C#Cc2ccc(CN3CCOCC3)cc2)cc1)C(=O)NO
Description: Ratio of Kcat to Km of Escherichia coli LpxC Q202W/G210S mutant. A digest of the protocol:
as §1

Substrate in series [4]: C[C@@H](O)[C@H](NC(=O)c1ccc(C#Cc2ccc(CN3CCOCC3)cc2)cc1)C(=O)NO
Kind of series: Activity of Escherichia coli LpxC Q202W/G210S mutant. A digest of the protocol: as §1

Substrate in series [5]: C[C@@H](O)[C@H](NC(=O)c1ccc(C#Cc2ccc(CN3CCOCC3)cc2)cc1)C(=O)NO
Description: Ratio of Kcat to Km of Rhizobium leguminosarum LpxC S214G mutant. A digest of the protocol: as §1

Substrate in series [6]: C[C@@H](O)[C@H](NC(=O)c1ccc(C#Cc2ccc(CN3CCOCC3)cc2)cc1)C(=O)NO
Description: Activity of Rhizobium leguminosarum LpxC S214G mutant. The procedure, abridged:
as §1

Substrate in series [7]: C[C@@H](O)[C@H](NC(=O)c1ccc(C#Cc2ccc(CN3CCOCC3)cc2)cc1)C(=O)NO
Kind of series: Ratio of Kcat to Km of Rhizobium leguminosarum LpxC W206Q/S214G mutant. A digest of the protocol: as §1

Substrate in series [8]: C[C@@H](O)[C@H](NC(=O)c1ccc(C#Cc2ccc(CN3CCOCC3)cc2)cc1)C(=O)NO
Kind of series: Activity of Rhizobium leguminosarum LpxC W206Q/S214G mutant. The procedure, abridged:
as §1

In general, kcat/Km refers to the second-order rate constant that governs catalysis at low substrate concentration. As usually defined, the Km is the substrate concentration at which the rate is half of its maximum. The term kcat denotes the maximal rate divided by the concentration of active sites.

B1: UDP-3-O-acyl-N-acetylglucosamine deacetylase (Escherichia coli K-12), P0A725 (protein)
chain: MIKQRTLKRIVQATGVGLHTGKKVTLTLRPAPANTGVIYRRTDLNPPVDFPADAKSVRDTMLCTCLVNEHDVRISTVEHLNAALAGLGIDNIVIEVNAPEIPIMDGSAAPFVYLLLDAGIDELNCAKKFVRIKETVRVEDGDKWAEFKPYNGFSLDFTIDFNHPAIDSSNQRYAMNFSADAFMRQISRARTFGFMRDIEYLQSRGLCLGGSFDCAIVVDDYRVLNEDGLRFEDEFVRHKMLDAIGDLFMCGHNIIGAFTAYKSGHALNNKLLQAVLAKQEAWEYVTFQDDAELPLAFKAPSAVLA
As for B1, the kcat/Km in series [1] was 1.1 10^6/M/s. Further, in series [2], the Km stood at 4 µM and the kcat is 4.2 s⁻¹.

B2: UDP-3-O-acyl-N-acetylglucosamine deacetylase (Escherichia coli K-12), P0A725 Q202W,G210S (protein)
chain: MIKQRTLKRIVQATGVGLHTGKKVTLTLRPAPANTGVIYRRTDLNPPVDFPADAKSVRDTMLCTCLVNEHDVRISTVEHLNAALAGLGIDNIVIEVNAPEIPIMDGSAAPFVYLLLDAGIDELNCAKKFVRIKETVRVEDGDKWAEFKPYNGFSLDFTIDFNHPAIDSSNQRYAMNFSADAFMRQISRARTFGFMRDIEYLWSRGLCLGSSFDCAIVVDDYRVLNEDGLRFEDEFVRHKMLDAIGDLFMCGHNIIGAFTAYKSGHALNNKLLQAVLAKQEAWEYVTFQDDAELPLAFKAPSAVLA
As for B2, the catalytic efficiency (kcat/Km) in series [3] is 1.5 10^6/M/s. Also, in series [4], the Km came out at 11 µM and the kcat came to 1.6 s⁻¹.

B3: UDP-3-O-acyl-N-acetylglucosamine deacetylase (Rhizobium leguminosarum bv. trifolii (strain WSM1325)), C6ARS9 S214G (protein)
chain: MAIGLLGFQTTVSRPVTLSGTGVHSGAEVSITLNPAESDTGVVFQRLHDNGDITELKAVSSQVGNTDLCTVLGFSPAHSVATIEHVMAAVYALGLDNVVIEVQGSEMPIMDGSSLPFVEAIEQVGLVSLGVKRRYIRITKPVRIEHGGSWSEFRPYDGTRFEVEIDFECPLIGRQKWAGDMTPAVFKAELSRARTFGFMRDVERLWASGHALGGSLENSVVISDDNTVINVEGLRYAKDEFVRHKTLDAVGDLSLAGVQFIGCYRSYRGGHKMNANALKALLADSSAYEVVETSTPRQRVAARELIAVSASEFAPWSA
As for B3, the kcat/Km in series [5] is 3.1 10^4/M/s. In series [6], the Km worked out at 3.9 µM and the kcat came to 0.12 s⁻¹.

B4: UDP-3-O-acyl-N-acetylglucosamine deacetylase (Rhizobium leguminosarum bv. trifolii (strain WSM1325)), C6ARS9 W206Q,S214G (protein)
chain: MAIGLLGFQTTVSRPVTLSGTGVHSGAEVSITLNPAESDTGVVFQRLHDNGDITELKAVSSQVGNTDLCTVLGFSPAHSVATIEHVMAAVYALGLDNVVIEVQGSEMPIMDGSSLPFVEAIEQVGLVSLGVKRRYIRITKPVRIEHGGSWSEFRPYDGTRFEVEIDFECPLIGRQKWAGDMTPAVFKAELSRARTFGFMRDVERLQASGHALGGSLENSVVISDDNTVINVEGLRYAKDEFVRHKTLDAVGDLSLAGVQFIGCYRSYRGGHKMNANALKALLADSSAYEVVETSTPRQRVAARELIAVSASEFAPWSA
In the case of B4, the kcat/Km in series [7] is 1.4 10^4/M/s. For the same protein, in series [8], the Michaelis-Menten constant (Km) came out at 10 µM and the kcat is 0.14 s⁻¹.
